# In the EternaBench riboswitch data:
# Tested on: MS2 coat protein
# Assay: apparent Kd, MS2 coat protein; higher = weaker binding; RNA-MaP array
# Method in brief: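 In Tris-HCl pH 7.5 buffer with KCl, MgCl2, BSA, DTT, tRNA and Tween20, with or without input ligand, fluorescently labeled MS2 coat protein at 1.5 nM to 3 μM was incubated at room temperature with designed RNAs. The RNAs had been transcribed on an Illumina sequencing chip from sequenced DNA templates, and incubation ran 0.8–1.5 h at the lowest to 10–20 min at the highest concentrations. Apparent Kd is the median of binding-curve fits for individual clusters. Designs measured on fewer than 10 clusters were excluded.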
# [1] = designed as: OFF switch for flavin mononucleotide, no ligand
# [2] = ligand present: flavin mononucleotide, designed as: OFF switch for flavin mononucleotide
# [3] = designed as: ON switch for flavin mononucleotide, no ligand
# [4] = ligand present: flavin mononucleotide, designed as: ON switch for flavin mononucleotide
# [5] = designed as: OFF switch for tryptophan, no ligand
# [6] = ligand present: tryptophan, designed as: OFF switch for tryptophan
# [7] = designed as: ON switch for tryptophan, no ligand
# [8] = ligand present: tryptophan, designed as: ON switch for tryptophan
Sequence,apparent Kd [1] [nM],apparent Kd [2] [nM],further results
AAAACUAAAGUCAGGAUAUAACGAAUCGAAGAUAGAUAGAAGGGACAUGAGGAUCACCCAUGUGAGGAAGACAA,13.1,11.1,
GAUAUGGUGGCUCAGGAUAUGCAAGGCUUAACAUGAGGAUCACCCAUGUUAUUUAAUGUGCAAGCGCAGAAGGGAGCUUGGCAAAA,,,apparent Kd [3]: 9.39 nM; apparent Kd [4]: 5.53 nM
GUAAAACGGAAGAAGGCGCGGAGUACAGGGUAAAAUCAGGUCACAUGAGGAUCACCCAUGUGGAGCGAGGAUAUUCAUAAGGUA,24.7,63.2,
AUUAUGUAAGGAUAUCGAGAAAUAAAGAAUCUAGUCAGCCACGAGAAGGAACAUGAGGAUCACCCAUGUGGAUA,13.8,12.2,
UACUCGACUUAGAAGGGUUUGUGGACAGCCAGUGGCGUGCGUACAUGAGGAUCACCCAUGUCUCAACAGGAUAUAAGCAUUAGC,35,27,
UCACAACUAGGAUAUUUAGUGCUAUACAUGAGGAUCACCCAUGUCGUGUGCACUAGUACGAAAGAAGGAGUUAUCG,5.09,5.21,
UCACUUGUCUAGAAGGGUCGGCACAUGAGGAUCACCCAUGUAAAUGGCUGGUUCAAAUAAUUUUGACAGGAUAUAGAGAGCACU,16.6,50.4,
UGGACUGUGACAUGAGGAUCACCCAUGUAAAUAAUUCCGCAUAGAAGGGUCCAACGUAAAUGAAGACAGGAUAUAUGGGAGCGU,,,apparent Kd [3]: 45.4 nM; apparent Kd [4]: 24 nM
CCUGAACGGGACAUGAGGAUCACCCAUGUAUGAGACUCAAAGAAGGAUAUCUUACAUACAGUUCGAGAGAAGGUCUAGCAAACG,86.5,54.9,
CUCGAGUCAGGAUAUAUUAACAGAACUUCCUAAAUGGACGAAUAGAAGGGACAUGAGGAUCACCCAUGUUUGGC,11.8,11,
AGAAUGUCAGGAUAUACUCGCUAUGUCGCCAAGUCACGCCGACAUGAGGAUCACCCAUGUAGAAGGGACAAGUA,12.9,11.7,
CAAGAGUUGUACAUUGUGAGGCGUCGGGAACGAGGACCGGUACGGCCGCCACUCGAAAAUUAACAUGAGGAUCACCCAUGUACAC,,,apparent Kd [5]: 70.8 nM; apparent Kd [6]: 47.7 nM
AGGAAUAAGACAGGAUAUCGUAAAAUAUAAAACCGAGAAGGGUCACAUGAGGAUCACCCAUGUGUUCCAACGGUGAUCCCUAGA,64.9,68.2,
GUGAAACAUGAGGAUCACCCAUGUUAGGAUAUAACGCGACGGCAGGGAUCUGCGCUACUUAGAAGGAACGGGAC,11.5,9.73,
GGACAACAUGAGGAUCACCCAUGUGAGAAGUGCAAAGGAUAUCGCAGAAGUGAUAACGAACGAGAAGGUUGCCUCU,,,apparent Kd [3]: 23.6 nM; apparent Kd [4]: 10.1 nM
CCUUAAGCAUAAGGAUAUAAGUUUUGACUAAGUUUAGAAGGUAUGCUUGCAAGAUCCGGCAAUAACAUGAGGAUCACCCAUGUG,27.6,21.3,
CAUCAGAGUGUCAGGAUAUGUUCAAAUAACUCGGGACAGAAGGGACAUGAGGAUCACCCAUGUGCAUAAAUUUA,18.4,46.9,
GAUUGAGUUCUAGGAUAUCCAGAGCGGCGUGGGACAUGAGGAUCACCCAUGUGCUCUAUGAUCAUGGAGAAGGAGAACCCCGUU,37.3,46,
AGUGUAAUAUAAGGAUAUAACCGCACAAGAAUGUUAGAAGGUAUUUUACAUGAGGAUCACCCAUGUGAAUGUAGUCCUCACUAU,9.6,10.5,
ACAUGAGGAUCACCCAUGUGGUCGGCUAUCUACCCAAUGGGCGAGGAUAUCGAGGCAAGAUAAUUCGAGAAGGCGCGUAAGAUA,101,47.4,
GGGCGACAUGAGGAUCACCCAUGUGUCGAUACCAGUAUGAAUUUCUACCCUUGGCAGCGACGACACGGUUAUUUGUGCACUUCGA,,,"apparent Kd (designed as: ON switch for theophylline, no ligand): 81.8 nM; apparent Kd (ligand present: theophylline, designed as: ON switch for theophylline): 200 nM"
CAGUGCGACUCAGGAUAUCAGAACACUAAGGCGUGAGAAGGGAGAACGACACAUGAGGAUCACCCAUGUUAGAGGGAAUGCAUG,37.6,43.7,
AAAACGCAACUCGAUACCAGUACACUGAGUCUUCGCCACGACAUGAGGAUCACCCAUGUGUACCCUUGGCAGCGACAGAGCCACA,,,"apparent Kd (designed as: OFF switch for theophylline, no ligand): 53.9 nM; apparent Kd (ligand present: theophylline, designed as: OFF switch for theophylline): 261 nM"
UAGAAACGUACGGCCGCCACUCGGAAUUGGCUCAGACCAUACGUACAUGAGGAUCACCCAUGUUAGAGGACCGGGUAUAAUCUAA,,,apparent Kd [7]: 26.7 nM; apparent Kd [8]: 20.3 nM

Sequence,apparent Kd [1] [nM],apparent Kd [2] [nM],further results
CCUUAGAUACAUGAGGAUCACCCAUGUCACCAGCAACCUGACGAGGAUAUAUAGGCCAAAUAACUAUAGAAGGCGUUGACCCAA,,,apparent Kd [3]: 20.5 nM; apparent Kd [4]: 12.4 nM
ACUCAACAUGAGGAUCACCCAUGUACUCCAAACAAAGGAUAUUGUGAGUUAAUAUGCAUGCAAGAAGGUUGGUUCA,,,apparent Kd [3]: 42.8 nM; apparent Kd [4]: 36.3 nM
GAACGUAGAGGAUAUACGACAAUGCACUGAUCGACGAGUACACAUGAGGAUCACCCAUGUAGAAGGCUAGGAAU,7.28,6.45,
GAUUGACAUGAGGAUCACCCAUGUAGCGUAUGGUGACUUCUGAAGGAUAUUAAUGCAGUGGCGGUUAAGAAGGUCAGCUAAUCG,45.7,35,
UCUUCGUUGGCGUCACAAUUCAUGCAAUGCCGAGGACCGGUACGGCCGCCACUCGGACUAAUACAUGAGGAUCACCCAUGUCGUG,,,apparent Kd [5]: 123 nM; apparent Kd [6]: 102 nM
UAUGUACGUAGGGACAUGAGGAUCACCCAUGUGGUCCGUAUUAGAAGGACGAAUACCGAUAAAACGUAGGAUAUAAUAACUCCG,134,148,
GGUCGUGAUAAGGAUAUUGGCUGUCGUGCAAUCCAAGAAGGUAUCACAUGAGGAUCACCCAUGUACGCGUGUUG,44.1,85.6,
AAAUAAGAGGAGAAGGGCAAAAUGUCGAACCGAGCAGGAUAUCCACAGAACAUGAGGAUCACCCAUGUGGUCAAACAGUACAAA,,,apparent Kd [3]: 54.4 nM; apparent Kd [4]: 39 nM
GGUGUUCCUCUAGGAUAUAGCGAUACAUGAGGAUCACCCAUGUUACUCCAGCGCGGCGGAUCGCUCUAGAAGGAGACAUAGCCA,75.1,53.4,
CUACUCAUAGGAUAUGAAGCCCGAGACAUGAGGAUCACCCAUGUAUGAUCUACUGUGCGCUCAGAAGGAUGCAGUA,23.9,13.4,
GUUGCCCAGCGAGGAUAUGUGAACCGGCUGCUCACAGAAGGCGCAAAUGAUUUUCAUUAUUCCCGACAUGAGGAUCACCCAUGU,21.9,16.3,
CCGCCACGUCAAGGAUAUGCACGGGAGCCCGUAGCAGAAGGUGAGGCGAACGCCAUCCCACAUGAGGAUCACCCAUGUACGGGC,,,apparent Kd [3]: 786 nM; apparent Kd [4]: 202 nM
UAAAACAUGAGGAUCACCCAUGUAUUGAGUCGAGGACCGGUACGGCCGCCACUCGGCAAUAAUAACGACGCAUAGCAUGUAGGAA,,,apparent Kd [7]: 12.7 nM; apparent Kd [8]: 14.5 nM
GUUAUCGAACAUGAGGAUCACCCAUGUCAGAGCGGCCGACAGAGAAGGCCAAUUGACAAAUGAUUGGAGGAUAUCUGUACUUUU,,,apparent Kd [3]: 19.3 nM; apparent Kd [4]: 7.57 nM
AUAAAACAUGAGGAUCACCCAUGUAUAGAAAGCGCAGGAUAUAGGUGAUCAUAGUACUAUCAAGAAGGGCGGAACC,,,apparent Kd [3]: 217 nM; apparent Kd [4]: 184 nM
GGUACCGCGGUGAGGAUAUCCUGCGUUUGGCAGCUGGAGAAGGCACAUGAGGAUCACCCAUGUAAAGAGAAUGC,10.5,16.2,
GUGAUCAGCGAGAAGGAGCGUGAACUGUUACGGAGAUGUAACAUAACAUGAGGAUCACCCAUGUGCUAGGAUAUCGGUAAAUAU,,,apparent Kd [3]: 13.3 nM; apparent Kd [4]: 7.4 nM
AACACGCUGGUAGGAUAUUACAACAUGAUGACUCGUCCAAGAAACAACAUGAGGAUCACCCAUGUUAAGAAGGACCACAAGAAA,7.13,7.92,
UUCUUACAUGAGGAUCACCCAUGUCUACACCCUACAGGAUAUGAUGCGGUGAAGACCAAUUCAGAAGGGUAAGGUC,,,apparent Kd [3]: 84.1 nM; apparent Kd [4]: 22.9 nM
GAUAGUCCCAAGGAUAUGUGGGUUUUAUCUUCUACAGAAGGUGGGACAUGAGGAUCACCCAUGUUGCGGCGAGG,26.8,261,
UGGUGCCCUGUAUACAUUGUAAUCCUAAUGCGAGGACCGGUACGGCCGCCACUCGUUGCGGAACAUGAGGAUCACCCAUGUAACA,,,apparent Kd [5]: 18.3 nM; apparent Kd [6]: 16.6 nM
GAAUACGUCAUGAUGAACAUGAGGAUCACCCAUGUAGUGCCUUAGGAUAUGCUACGAUUACUGCCGCAGAAGGAAGUGCAAGAA,,,apparent Kd [3]: 44.1 nM; apparent Kd [4]: 28.4 nM
GCAGUCCUCCGAGGAUAUAUGACAAUUGACGUGAGAUGUUAGCACAUGAGGAUCACCCAUGUUUUAUAGAAGGCGGGAUAGGUU,,,apparent Kd [3]: 20.5 nM; apparent Kd [4]: 18.3 nM
